We go through four molecules from ChEMBL document CHEMBL1153046, “Synthesis and antitumor activity of substituted triazolo[4,3-a]pyrimidin-6-sulfonamide with an incorporated thiazolidinone moiety” (2009).

Some results are limits rather than exact numbers.

One test has as its system KM12. The test is described as follows: Growth inhibition of human KM12 cells after 48 hrs by sulforhodamine B assay. Format: functional. Conditions: KM12, 48 h. An outline of the steps:
(§1)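 NCI 60-cell-line panel. Cells are grown in RPMI1640 with 5% fetal calf serum and 2 mM L-glutamine, seeded at a density set by growth characteristics, and preincubated 24 h. Compound is tested at a minimum of five concentrations at 10-fold dilution, with 48 h continuous exposure. Viability is read by sulforhodamine B protein assay. GI50, TGI and LC50 come from dose-response curves.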
In general terms: Sulforhodamine B stains cellular protein and so reports cell mass.

For another test, the system named is SF-295. The experiment in a line: Growth inhibition of human SF295 cells after 48 hrs by sulforhodamine B assay. Format: functional. To be noted: SF-295, 48 h. An outline of the steps:
as §1

In general, GI50 refers to the concentration at which growth is held to half of that of the control. A word on the TGI: it is the concentration at which net growth stops. Lower therefore signals greater sensitivity of the cells. On to `COc1ccc(/C=N/c2nc3[nH]nc(C)n3c(=O)c2S(=O)(=O)NN2C(=O)C(CN3CCOCC3)SC2c2cccs2)cc1` (stereo unspecified), for which halving of growth in the test on KM12 (GI50) required 4.06 µM. In the test on SF-295, this molecule gave a GI50 of 4.69 µM, an LC50 (concentration killing 50% of cells) of over 100 µM and a TGI of over 100 µM.

The molecule `COc1ccc(/C=N/c2nc3[nH]nc(C)n3c(=O)c2S(=O)(=O)NN2C(=O)C(CN3CCN(C)CC3)SC2c2cccs2)cc1` (stereo unspecified) registered a GI50 in the test on KM12 of 3.02 µM. In the test on SF-295, this molecule gave a GI50 of 1.02 µM, an LC50 (concentration killing 50% of cells) of over 100 µM and a concentration for total growth inhibition (TGI) of over 100 µM.

Turning to `COc1ccc(/C=N/c2nc3[nH]nc(C)n3c(=O)c2S(=O)(=O)NN2C(=O)C(CN3CCN(C)CC3)SC2c2ccc(OC)cc2)cc1` (stereo unspecified), the GI50 with KM12 amounted to 24.8 µM. In the test with SF-295, this molecule gave a GI50 of 16.8 µM, an LC50 (concentration killing 50% of cells) of 76.8 µM and a TGI of 35.9 µM.

The molecule `COc1ccc(/C=N/c2nc3[nH]nc(C)n3c(=O)c2S(=O)(=O)NN2C(=O)C(CN3CCOCC3)SC2c2ccc(OC)cc2)cc1` (stereo unspecified) had a GI50 with KM12 of 36.1 µM. In the test with SF-295, this molecule registered a GI50 of 33.2 µM, an LC50 (concentration killing 50% of cells) of over 100 µM and a TGI of over 100 µM.
